hERG rescue = shields human hERG channel from block by proarrhythmic agents | activation (rescue from dofetilide block), less the hit threshold, % at 10 µM | 0.51% of 310,000 active | CHO-hERG, FluxOR thallium flux, dofetilide IC70 present | Q12809 | AID 1511;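 active means activation above the mean of controls blocked by dofetilide plus 5 SD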;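 further: thallium influx through hERG after potassium depolarization seen as dye fluorescence rise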
KCNQ1 act = potentiates or activates the human KCNQ1 potassium channel; P51787; CHO-K1 KCNQ1, thallium flux FluxOR fluorescence; hits give high values; B-score at 10 µM; 0.35% of 310,000 active; AID 2648;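 active means fluorescence ratio B-score, a plate-corrected score, at least three library SD, with initial intensity B-score within 5 SD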
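System: CHO-K1 cells stably expressing KCNQ1 / Medium: assay buffer for compound exposure, DMSO matched across wells / Reagent: thallium- and potassium-containing depolarizing buffer / Compound: one concentration, matched DMSO / Incubation: 20 min compound pretreatment at room temperature / Measured by: kinetic FluxOR fluorescence, 10 s baseline plus 110 s post-stimulus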
KCC2 mod = modulators of human KCC2 chloride dependent transport. B-score of Tl+ flux slope (higher = more flux/activation; lower = inhibition) at 10 µM. 2.2% of 190,000 active. KCC2 cells, thallium flux FluoZin-2 fluorescence;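 active means thallium flux slope and its plate-corrected score both differing from the plate sample mean at a set confidence after two filtering rounds, in either direction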;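 further: slope of fluorescence scaled to starting intensity during 10 to 20 s after thallium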
Target sequence (Q9H2X9 whole entry, looked up): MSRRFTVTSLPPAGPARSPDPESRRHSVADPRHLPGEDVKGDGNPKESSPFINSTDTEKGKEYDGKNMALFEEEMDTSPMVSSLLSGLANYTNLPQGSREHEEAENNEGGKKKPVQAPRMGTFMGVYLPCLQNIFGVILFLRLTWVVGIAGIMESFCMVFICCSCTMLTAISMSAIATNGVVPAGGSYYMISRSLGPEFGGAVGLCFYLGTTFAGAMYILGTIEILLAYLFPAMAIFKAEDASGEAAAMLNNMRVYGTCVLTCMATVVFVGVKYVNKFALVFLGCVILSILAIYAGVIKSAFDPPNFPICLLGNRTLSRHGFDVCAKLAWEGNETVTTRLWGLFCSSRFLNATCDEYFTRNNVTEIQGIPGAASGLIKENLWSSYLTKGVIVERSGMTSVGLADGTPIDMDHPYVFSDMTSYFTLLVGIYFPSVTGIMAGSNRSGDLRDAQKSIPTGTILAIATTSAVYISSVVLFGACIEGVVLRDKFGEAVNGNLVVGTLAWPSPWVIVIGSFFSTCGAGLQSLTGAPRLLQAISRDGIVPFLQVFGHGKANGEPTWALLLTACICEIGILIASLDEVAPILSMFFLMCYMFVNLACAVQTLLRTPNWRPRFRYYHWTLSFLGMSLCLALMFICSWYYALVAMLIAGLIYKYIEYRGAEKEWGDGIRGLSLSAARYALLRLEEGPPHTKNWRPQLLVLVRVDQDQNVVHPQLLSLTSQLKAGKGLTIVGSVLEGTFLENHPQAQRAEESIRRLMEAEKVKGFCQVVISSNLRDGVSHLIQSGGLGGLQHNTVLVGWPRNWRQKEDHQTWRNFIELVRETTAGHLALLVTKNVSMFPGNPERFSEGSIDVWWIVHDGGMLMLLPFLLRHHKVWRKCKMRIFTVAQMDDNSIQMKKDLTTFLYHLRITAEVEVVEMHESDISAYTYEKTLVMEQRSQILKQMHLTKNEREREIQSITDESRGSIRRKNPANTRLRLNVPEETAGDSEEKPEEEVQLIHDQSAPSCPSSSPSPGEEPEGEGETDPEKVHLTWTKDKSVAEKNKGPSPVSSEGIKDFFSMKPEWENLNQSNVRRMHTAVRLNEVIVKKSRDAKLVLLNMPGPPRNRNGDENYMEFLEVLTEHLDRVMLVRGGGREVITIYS
KCNQ1 inh = blocks the human KCNQ1 potassium channel; P51787; CHO-K1 KCNQ1, FluxOR thallium flux fluorescence; hits give high values; B-score at 10 µM; 1.3% of 310,000 active; AID 2642;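 active means compounds whose thallium flux B-score, printed positive for inhibition, exceeds three library SD while starting fluorescence stays within three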;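 further: channel opened by potassium depolarization with thallium stimulus after 20 min compound exposure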
KCNK9 block = human KCNK9 channel inhibition | Q9NPC2 | HEK293 KCNK9, FluxOR thallium flux fluorescence; hits give low values | B-score at 10 µM | AID 488922 | 1.2% of 310,000 active;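 active means ratio B-score over 3 SD below the library mean, with starting fluorescence within 5 SD of its mean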;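 further: negative B-score means less thallium flux so channel inhibition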
KCNK3 inh = human KCNK3 channel inhibition, primary screen | B-score at 10 µM | CHO-KCNK3 thallium flux, FluxOR fluorescence; hits give low values | 0.84% of 340,000 active | O14649;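 active means B-score under library mean minus 4 SD, starting fluorescence ratio at most library mean plus 5 SD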;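 further: more negative B-score means stronger inhibition of thallium flux through KCNK3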
KCNK9 block conf = human KCNK9 inhibitor confirmation | shares compounds with KCNK9 block | HEK293 KCNK9 cells, FluxOR thallium flux fluorescence | inhibition, % at 10 µM | 43% of 4,900 active | AID 492992;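 active means thallium signal inhibited by more than 5 SD of the compound-free buffer control wells, on both duplicate plates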
Kir21 sel = mouse Kir2.1 off-target activity of KCNK9 modulators. shares compounds with KCNK9 block. Kir2.1 cells, FluxOR thallium flux fluorescence. inhibition, % at 10 µM. 4% of 4,900 active. AID 492993;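 active means thallium signal drop more than 5 SD beyond the mean of the no-compound control wells, seen in both duplicate plates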;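 further: signal is fluorescence rise after thallium addition divided by baseline fluorescence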
KCNK9 uninduced = second check of KCNK9 modulator effects in non-induced HEK293 cells; shares compounds with KCNK9 block; FluxOR thallium flux; inhibition, % at 10 µM; 40% of 4,900 active; AID 492997;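 active means thallium signal drop beyond 5 SD of the untreated control mean, on both duplicate plates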
Of the large screens only hits and unclear results are named; the others gave an inactive call (follow-up assays come after a bar, where shown). This is a sample that favours compounds with a hit; in the whole collection about 4.1% have one here.

Cc1ccc(NC(=S)NC2CCSc3ccccc32)cc1C (stereo not drawn)	none (no result: KCC2 mod)
COc1cc(N=c2ssnc2Cl)cc(OC)c1	none | KCNK9 block conf inactive | Kir21 sel inactive | KCNK9 uninduced inactive
CCOc1ccccc1NC(=O)n1ncc2c(C)cccc21	KCNK9 block -13 (no result: KCC2 mod) | KCNK9 block conf inactive | Kir21 sel inactive | KCNK9 uninduced 40%
O=C1CC(N2CCC(c3nc4ccccc4o3)CC2)C(=O)N1c1cc(Cl)cc(Cl)c1 (stereo not drawn)	KCNQ1 inh 8, KCNK9 block -8.6 | KCNK9 block conf 43% | Kir21 sel inactive | KCNK9 uninduced inactive
CCOC(=O)C1(CC2CC2)CCN(Cc2cn(C)c3ccccc23)CC1	none | KCNK9 block conf inactive | Kir21 sel inactive | KCNK9 uninduced inactive
CCc1ccc(CN(C)C(=O)c2cc(COc3cc(C)c(Cl)c(C)c3)on2)nc1	none (no result: KCC2 mod) | KCNK9 block conf inactive | Kir21 sel inactive | KCNK9 uninduced inactive
Clc1cccc(C2CCN(Cc3nc(COc4ccccc4)no3)C2)c1 (stereo not drawn)	none (no result: KCC2 mod) | KCNK9 block conf inactive | Kir21 sel inactive | KCNK9 uninduced inactive
Cc1cccc(NCN2C(=O)c3ccncc3C2=O)n1	none | KCNK9 block conf inactive | Kir21 sel inactive | KCNK9 uninduced inactive
Cc1c(C(=O)NCCSCc2c(F)cccc2Cl)cnn1-c1ccc(Cl)cc1	none | KCNK9 block conf inactive | Kir21 sel inactive | KCNK9 uninduced inactive
Cc1ccc(C)c(N2CCN(CC3CCCCC3)CC2)c1	none (no result: KCC2 mod) | KCNK9 block conf inactive | Kir21 sel inactive | KCNK9 uninduced inactive
CCN(CC)S(=O)(=O)c1cccc(C(=O)OCC(=O)NCCN2C(=O)CSC2=O)c1	none (no result: hERG rescue, KCNQ1 act, KCC2 mod, KCNQ1 inh, KCNK9 block)
O=C(OC(C(=O)c1c[nH]c2ccccc12)c1ccccc1)c1cnccn1 (stereo not drawn)	none (no result: KCC2 mod)
CC(C)NC(=O)N(C)C[C@H]1Oc2ccc(NC(=O)NC3CCCCC3)cc2C(=O)N([C@H](C)CO)C[C@@H]1C	none (no result: hERG rescue, KCNQ1 act, KCC2 mod, KCNQ1 inh, KCNK9 block)
CCOC(=O)C1CCCN(CC(O)COCc2ccccc2OC)C1 (stereo not drawn)	none (no result: KCC2 mod) | KCNK9 block conf inactive | Kir21 sel inactive | KCNK9 uninduced inactive
CCOC(=O)CSc1nnc(-c2c[nH]c3ccccc23)o1	none (no result: KCC2 mod)
Clc1cccc(CN2CCN(Cc3nc(CCc4ccccc4)no3)CC2)c1	none (no result: KCC2 mod) | KCNK9 block conf inactive | Kir21 sel inactive | KCNK9 uninduced inactive
O=C(c1cc(S(=O)(=O)N2CCOCC2)c(Cl)cc1Cl)N1CCN(S(=O)(=O)c2cccc(F)c2)CC1	none (no result: hERG rescue, KCNQ1 act, KCC2 mod, KCNQ1 inh, KCNK9 block)
COC(=O)Cc1ccc(N(Cc2ccccc2F)S(=O)(=O)c2ccc(Cl)cc2)cc1	KCNK9 block -12 | KCNK9 block conf 60% | Kir21 sel inactive | KCNK9 uninduced 40%
O=C(COc1ccc(Cl)cc1)OCc1ccc(Cl)cc1	none (no result: hERG rescue, KCNQ1 act, KCC2 mod, KCNQ1 inh, KCNK9 block)
O=c1c2c(ncn2C2CCCC2)n(Cc2ccccc2)c(=O)n1CCOc1ccccc1	none | KCNK9 block conf inactive | Kir21 sel inactive | KCNK9 uninduced inactive
COc1ccc2oc(C(=O)OCC(=O)N(C)C3CCCCC3)c(C)c2c1	none (no result: KCC2 mod)
Cc1ccc(C)c(-c2csc(NC(=O)C3=COCCO3)n2)c1	KCNK9 block -8.3 (no result: KCC2 mod) | KCNK9 block conf inactive | Kir21 sel inactive | KCNK9 uninduced 38%
COc1ccc(C(=O)C(OC(=O)c2ccccc2Cl)c2ccccc2)cc1 (stereo not drawn)	KCNK9 block -8.1 | KCNK9 block conf 60% | Kir21 sel inactive | KCNK9 uninduced 24%
CCCNC(=O)COc1coc(CN2CCN(c3ccccc3F)CC2)cc1=O	none (no result: KCC2 mod)
Cc1ccccc1/C=C/c1nc2ccccc2c(=O)n1CCc1ccccc1	KCNK9 block -11 | KCNK9 block conf 24% | Kir21 sel inactive | KCNK9 uninduced 33%
Cc1ccc(C(C)NC(=O)/C(C#N)=C\c2c(C)[nH]c3ccccc23)cc1 (stereo not drawn)	none | KCNK9 block conf inactive | Kir21 sel inactive | KCNK9 uninduced inactive
CC(C)CC1(C2CCCC2)NC(=O)NC1=O (stereo not drawn)	none (no result: hERG rescue, KCNQ1 act, KCC2 mod, KCNQ1 inh, KCNK9 block)
Cc1ccc(-c2n[nH]c(=S)n2Cc2ccccc2)cc1	none (no result: KCC2 mod)
C=CCn1c(SCc2csc(C)n2)nc2sc3c(c2c1=O)CCC(C)C3 (stereo not drawn)	none | KCNK9 block conf inactive | Kir21 sel inactive | KCNK9 uninduced inactive
O=C(c1ccc2ccccc2c1)C1CCCN(C(=O)c2noc3c2CCCC3)C1 (stereo not drawn)	none | KCNK9 block conf inactive | Kir21 sel inactive | KCNK9 uninduced inactive
C(=N\N1CCN(Cc2cccc3ccccc23)CC1)/c1ccco1	none | KCNK9 block conf inactive | Kir21 sel inactive | KCNK9 uninduced inactive
C=CCc1ccc(OCCCOc2ccc(C)c(C)c2)c(OC)c1	none | KCNK9 block conf inactive | Kir21 sel inactive | KCNK9 uninduced inactive
COc1ccc(CCNC(=O)COC(=O)c2cnccn2)cc1	none
CC(C(=O)NC1C=CS(=O)(=O)C1)N1C(=O)/C(=C/c2cccc(Cl)c2)SC1=S (stereo not drawn)	none (no result: KCC2 mod) | KCNK9 block conf inactive | Kir21 sel inactive | KCNK9 uninduced inactive
Cc1ccc(S(=O)(=O)N(C)C)cc1-n1c(SCC(=O)Nc2ccc(F)c(F)c2F)nc2ccccc2c1=O	KCNK9 block -14 | KCNK9 block conf 64% | Kir21 sel inactive | KCNK9 uninduced 40%
O=S(=O)(Nc1nc2ccccc2nc1N1CCN(CCO)CC1)c1cc(F)ccc1F	none (no result: hERG rescue, KCNQ1 act, KCC2 mod, KCNQ1 inh, KCNK9 block)
CC(C)c1onc(C(=O)N(C)Cc2ccccc2)c1[N+](=O)[O-]	none
COc1ccc(C(=O)NCCn2cc(SCC(=O)NCC3CCCO3)c3ccccc32)cc1OC (stereo not drawn)	none (no result: KCC2 mod)
NCc1ccccc1CS(=O)(=O)N1CCOCC1	none (no result: hERG rescue, KCNQ1 act, KCC2 mod, KCNQ1 inh, KCNK9 block)
C[C@]12c3[nH]c4ccccc4c3CCN1C(=O)C(CC(=O)NCCN1CCOCC1)C[C@@H]2C(=O)N1CCCCC1 (stereo partly drawn)	none (no result: hERG rescue, KCNQ1 act, KCC2 mod, KCNQ1 inh, KCNK9 block)
COc1ccc(CC(=O)NC(c2ccccc2)c2ccc(C)cc2)c(OC)c1 (stereo not drawn)	none (no result: KCC2 mod)
O=C(Nc1ccccc1-c1nnn(CC(=O)N2CCc3ccccc3C2)n1)C1CCC1	none (no result: KCC2 mod)
Cc1cc(Cl)ccc1Oc1ncc(CN2CCN(c3ccccc3)CC2)s1	none
CN1C(=O)c2ccccc2OC1(C)Cc1ccccc1 (stereo not drawn)	none
Cc1ccc(C)c(N2CCN(CCCc3ccccc3)CC2)c1	none (no result: KCC2 mod) | KCNK9 block conf inactive | Kir21 sel inactive | KCNK9 uninduced inactive
CCOC(=O)N/N=C/c1c[nH]c2ccccc12	none (no result: KCC2 mod)
CC(C)=CCC/C(C)=C/CNC(=O)C[C@H]1C[C@H](C(=O)N(C(C)C)C(C)C)[C@@]2(C)c3[nH]c4cc(CCC(=O)N(C)C)ccc4c3CCN2C1=O	none (no result: hERG rescue, KCNQ1 act, KCC2 mod, KCNQ1 inh, KCNK9 block)
CC[N+]1(C)[C@@H]2CC[C@H]1CC(OC(=O)[C@H]1CCC(C(=O)OC3C[C@H]4CC[C@@H](C3)[N+]4(C)CC)(c3ccccc3)c3ccccc31)C2 (stereo partly drawn)	none (no result: hERG rescue, KCNQ1 act, KCC2 mod, KCNQ1 inh, KCNK9 block)
CCCCCCCCCCn1c2c(c(=N)c3c1CCC3)CCC2	hERG rescue 58, KCNQ1 inh 6, KCNK9 block -18 | KCNK9 block conf 63% | Kir21 sel 86% | KCNK9 uninduced 26%

Screens: PubChem, several laboratories
